Data set [1] is described as follows: Selectivity ratio of Ki for Myc-tagged delta opioid receptor to Ki for FLAG-tagged mu opioid receptor.
Data set [2] deals with T1, Mu-type opioid receptor (Homo sapiens, UniProt P35372). In words: Agonist activity at mu opioid receptor expressed in HEK293 cells assessed as inhibition of forskolin-induced cAMP accumulation after 30 mins by liquid scintillation counter. The class given is functional, cell-based. (In general: Changes in cAMP serve as a functional read-out for many G protein-coupled receptors.)
T1 sequence (P35372 whole entry): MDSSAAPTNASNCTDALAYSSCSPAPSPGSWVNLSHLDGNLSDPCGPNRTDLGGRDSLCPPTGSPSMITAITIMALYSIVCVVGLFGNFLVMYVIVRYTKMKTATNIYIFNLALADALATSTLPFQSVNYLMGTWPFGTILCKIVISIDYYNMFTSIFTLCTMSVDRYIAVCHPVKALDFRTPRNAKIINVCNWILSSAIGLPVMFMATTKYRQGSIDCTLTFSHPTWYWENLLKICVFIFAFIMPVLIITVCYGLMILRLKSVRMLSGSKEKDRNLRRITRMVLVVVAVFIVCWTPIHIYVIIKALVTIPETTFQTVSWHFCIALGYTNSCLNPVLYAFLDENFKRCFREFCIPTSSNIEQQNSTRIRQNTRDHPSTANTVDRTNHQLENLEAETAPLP

Data set [3] has as its target T1, Mu-type opioid receptor. In words: Agonist activity at human FLAG-tagged mu opioid receptor expressed in HEK293 cells assessed as induction of ERK1/2 phosphorylation after 10 mins by Western blot analysis. The class given is functional, cell-based. The essentials:
(§1)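 Stable HEK293 line with FLAG-tagged MOR, in 12-well plates and serum-starved 16 h, then exposed to peptide at various concentrations for 10 min at 37 °C. Lysis in RIPA with 10 μM PMSF and phosphatase inhibitors. 20 μg protein run on 10% SDS-PAGE, blotted to PVDF and probed for phospho-ERK1/2 (Thr202/Tyr204) and total ERK1/2 (1:1000), ECL detection; at least three independent experiments.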

The target in data set [4] is Delta-type opioid receptor (Mus musculus) (UniProt P32300). In words: Agonist activity at delta opioid receptor in Kunming mouse vas deferens assessed as inhibition of electrically-stimulated muscle contraction in presence of delta opioid receptor antagonist naltrindole. In kind it is functional, tissue-based.
Sequence of Delta-type opioid receptor (Mus musculus) (P32300 whole entry): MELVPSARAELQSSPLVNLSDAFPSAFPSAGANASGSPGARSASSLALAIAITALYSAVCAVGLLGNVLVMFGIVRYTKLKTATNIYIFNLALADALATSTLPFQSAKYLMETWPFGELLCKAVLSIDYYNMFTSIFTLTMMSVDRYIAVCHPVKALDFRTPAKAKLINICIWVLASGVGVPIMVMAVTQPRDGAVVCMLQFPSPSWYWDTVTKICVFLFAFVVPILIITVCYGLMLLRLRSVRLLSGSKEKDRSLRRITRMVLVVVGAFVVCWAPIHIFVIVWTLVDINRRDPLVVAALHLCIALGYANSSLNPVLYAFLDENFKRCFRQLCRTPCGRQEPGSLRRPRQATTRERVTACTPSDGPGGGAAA
The target of data set [5] is Mu-type opioid receptor (Cavia porcellus, UniProt P97266). In words: Agonist activity at mu opioid receptor in guinea pig ileum assessed as inhibition of electrically-stimulated muscle contraction. In kind it is functional, tissue-based.
Sequence of Mu-type opioid receptor (Cavia porcellus, UniProt P97266) (P97266 whole entry): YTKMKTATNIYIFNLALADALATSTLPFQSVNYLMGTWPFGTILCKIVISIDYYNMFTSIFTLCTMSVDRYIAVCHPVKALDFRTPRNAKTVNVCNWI
The target of data set [6] is T1, Mu-type opioid receptor. In words: Agonist activity at mu opioid receptor expressed in HEK293 cells assessed as inhibition of forskolin-induced cAMP accumulation after 30 mins by liquid scintillation counter relative to control. The class given is functional, cell-based. The procedure, abridged:
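MOR-expressing HEK293 cells seeded at 80% confluence the day before, washed with serum-free medium, preincubated 10 min at 37 °C with 1 mM IBMX, then peptide (5 × 10−11 to 5 × 10−5 M) with 50 μM forskolin added for 30 min at 37 °C. Lysis in 0.2 N HCl, neutralisation, cAMP measured by competition with [3H]cAMP for PKA (≥2 h, 4 °C) and charcoal separation; scintillation counting.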

Data set [7] deals with Delta-type opioid receptor (Mus musculus, UniProt P32300). In words: Agonist activity at delta opioid receptor in Kunming mouse vas deferens assessed as inhibition of electrically-stimulated muscle contraction. In kind it is functional, tissue-based.
Sequence of Delta-type opioid receptor (Mus musculus, UniProt P32300) (P32300 whole entry): as the sequence (P32300 whole entry) above
Data set [8] can be described thus: Half life in mouse brain homogenates. The class given is ADME, tissue-based. The conditions noted are these: brain homogenate. The procedure, abridged:
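Peptide incubated at 37 °C in twice-washed 15% mouse brain membrane homogenate, final protein 2.1 mg/mL in 50 mM Tris, pH 7.4. Aliquots centrifuged 13000g, 15 min, 4 °C, filtered 0.22 μm and analysed by C18 RP-HPLC (acetonitrile/water, 0.05% TFA). Half-life from pseudo-first-order disappearance kinetics; at least three experiments.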

Data set [9] concerns Mus musculus. In words: Antinociceptive activity in naloxone treated Kunming mouse assessed as inhibition of heat-induced tail flick at 20 nmol/kg, icv after 10 mins post naloxone treatment. The class given is functional, organism-based. The essentials: (§2)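 Male Kunming mice (18−22 g), peptide or saline given icv; tail immersed in 50 ± 0.2 °C water and withdrawal latency recorded; only mice with baseline latency about 3−5 s used. Readings at 5, 10, 15, 20, 30, 40, 50 and 60 min post-injection; 10−15 mice per group. Naloxone 2 mg/kg ip 10 min before icv dosing for antagonism. ED50 with 95% confidence limits by graded dose−response.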

Data set [10] addresses T1, Mu-type opioid receptor. In words: Displacement of [3H]DAMGO from FLAG-tagged mu opioid receptor expressed in HEK293 cells after 60 mins by liquid scintillation counter. The class given is cell-based. (Loss of bound radioactivity is the signal in a displacement assay; it reports binding, not function.)
Data set [11] relates to Mus musculus. In words: Antinociceptive activity in icv dosed Kunming mouse assessed as inhibition of heat-induced tail flick after 5 to 60 mins. In kind it is functional. The conditions noted are these: for ED50: central. The essentials:
as §2

In data set [12] the target is T1, Mu-type opioid receptor. In words: Agonist activity at human FLAG-tagged mu opioid receptor expressed in HEK293 cells assessed as induction of ERK1/2 phosphorylation at 10 nM after 10 mins by Western blot analysis. In kind it is functional, cell-based. The essentials:
as §1
For orientation: In western blotting, separated proteins are transferred to a membrane and probed.

For data set [13], the target named is Delta-type opioid receptor (Homo sapiens, UniProt P41143). In words: Displacement of [3H]DPDPE from Myc-tagged delta opioid receptor expressed in HEK293 cells after 60 mins by liquid scintillation counter. The class given is cell-based.
Sequence of Delta-type opioid receptor (Homo sapiens, UniProt P41143) (P41143 whole entry): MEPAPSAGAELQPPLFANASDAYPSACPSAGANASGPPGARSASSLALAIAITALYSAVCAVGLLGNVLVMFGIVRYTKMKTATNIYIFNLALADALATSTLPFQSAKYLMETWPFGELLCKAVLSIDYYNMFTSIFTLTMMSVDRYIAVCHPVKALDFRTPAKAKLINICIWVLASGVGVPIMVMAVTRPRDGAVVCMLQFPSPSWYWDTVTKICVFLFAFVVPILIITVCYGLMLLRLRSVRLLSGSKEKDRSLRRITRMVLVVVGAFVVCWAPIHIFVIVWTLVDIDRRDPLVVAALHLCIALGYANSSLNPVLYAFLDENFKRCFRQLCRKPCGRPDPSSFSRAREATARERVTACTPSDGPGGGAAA
For data set [14], the system named is Mus musculus. In words: Antinociceptive activity in Kunming mouse assessed as inhibition of heat-induced tail flick at 0.67 to 20 nmol/kg, icv. The class given is functional, organism-based. The following applies: TDE = time-dependent effect. The essentials: as §2
The target in data set [15] is T1, Mu-type opioid receptor. In words: Agonist activity at human FLAG-tagged mu opioid receptor expressed in HEK293 cells assessed as induction of ERK1/2 phosphorylation at 1 pM after 10 mins by Western blot analysis. In kind it is functional, cell-based. The procedure, abridged:
as §1

A word on the EC50: it is the concentration at which the effect is half-maximal. As usually defined, the IC50 is the concentration that gives 50% inhibition. What is called Emax is the maximal effect, on the per cent scale that the assay sets. For orientation: half-life means the time needed for the level to fall by half in the phase considered. Higher therefore signals slow loss. The term Ki denotes a dissociation constant, usually derived from enzyme kinetics or from competition with a known ligand. Read a low Ki as tighter binding. A word on the ED50: it is the dose at which the effect has come halfway, by size or by number of responders.

The source made the active and inactive calls.

Consider `C=C(C(N)=O)[C@@H](NC(=O)[C@H](Cc1c[nH]c2ccccc12)NC(=O)[C@@H]1CCCN1C(=O)[C@@H](N)Cc1ccc(O)cc1)c1ccccc1`, for which the Ratio Ki in data set [1] is 105000. Moreover, the EC50 on Mu-type opioid receptor [2] stood at 0.16 nM. Also, the inhibition entry at Mu-type opioid receptor [2] was “Dose-dependent effect”; in the data set on Mus musculus [11] it was “Dose-dependent effect”; with Mus musculus [14], “tde”. Moreover, the Activity entry on Mu-type opioid receptor [3] was “Dose-dependent effect”. The inhibition result (in data set [4]; in the data set on Mus musculus [9]) was “inactive” throughout. The IC50 on Mu-type opioid receptor [5] was determined as 6.81 nM; in data set [7], 7.53 nM. In addition, the maximal effect (Emax) on Mu-type opioid receptor [6] is 97.9%. In data set [8], the half-life was determined as 1.04 h. For the same compound, the Ki on Mu-type opioid receptor [10] is 0.535 nM; in data set [13], 56000 nM. For the same compound, in the data set on Mus musculus [11], the 50% effective dose (ED50) is 0.00233 µmol/kg. Moreover, the result on Mu-type opioid receptor [12] and on Mu-type opioid receptor [15] was Active.
As for `C=C(C(N)=O)[C@@H](NC(=O)[C@H](Cc1c[nH]c2ccccc12)NC(=O)[C@@H]1CCCN1C(=O)[C@@H](N)Cc1ccc(O)cc1)c1ccco1`, in data set [1], the Ratio Ki is 226000. Moreover, the EC50 at Mu-type opioid receptor [2] was determined as 0.0334 nM. Besides, the inhibition result on Mu-type opioid receptor [2] was “Dose-dependent effect”; in the data set with Mus musculus [11], “Dose-dependent effect”; with Mus musculus [14], “tde”. For the same compound, the Activity entry at Mu-type opioid receptor [3] was “Dose-dependent effect”. Besides, the inhibition result (in data set [4]; with Mus musculus [9]) was “inactive” throughout. Moreover, the values for the concentration for half-maximal inhibition (IC50) (on Mu-type opioid receptor [5]; in data set [7]) were 2.92 nM and 15.8 nM, respectively. The Emax at Mu-type opioid receptor [6] was 97.1%. Further, in data set [8], the half-life is 1.43 h. Moreover, the Ki at Mu-type opioid receptor [10] was 0.221 nM; in data set [13] it was 50000 nM. Also, in the data set on Mus musculus [11], the 50% effective dose (ED50) was found to be 0.00142 µmol/kg. The result on Mu-type opioid receptor [12] and on Mu-type opioid receptor [15] was Active.

The record behind these values is ChEMBL document CHEMBL2163332 (J Med Chem, 2012).
